Only some compounds are listed: those with a hit (about 1.8% of all), similar ones and a draw of the others.
rRNA inh HTS – inhibitors of bacterial rRNA selective over humanized ribosomes | E. coli WT GFP vs humanized-ribosome RFP mutants, fluorescence, 24 h; active compounds read low; DMSO median 0, no signal -100 | GFP signal change (wild-type ribosome), % (no concentration beside the values) | hit rate 1.6% among 350,000 | AID 720706;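 active means significant combined selectivity score with lowered wild-type GFP, culture density cut under 30%, mutant RFP and density less affected; inactive means any of these conditions unmet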
Cneo AK release – causes C. neoformans cell lysis; lysis activity, % at 15 µM; adenylate kinase release luminescence, 4 h; normalised: neutral wells 0, clomiphene wells 100; AID 651654; hit rate 0.2% among 360,000;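 active means mean lysis activity across replicates of at least 80%, whatever share of replicates individually reach that level; inactive means mean lysis activity below 80%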
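Assay system: Cryptococcus neoformans yeast cells / Dosing: single-point compound dose / Timing: 4 h at 37 °C static, read 1 h later / Measured by: luminescence of released adenylate kinase using an AK detection reagent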
iPSC survival up – enhancers of human iPSC single-cell survival. hiPSC single-cell survival, ATPlite luminescence; 100% = ROCK inhibitor wells, 0% = DMSO. survival enhancement, % at 20 µM. hit rate 0.044% among 360,000. AID 602274; in the data active means survival enhancement above about 18%;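 further: cells exposed to compounds for 16 hours before the ATP read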
MT1-MMP act inh – blocks activation of human MT1-MMP; GFP/RFP ratio change, % at 20 µM; HT1080 RFP-PRO-GFP cells, GFP/RFP ratio fluorescence, overnight; percent of plate control window, DMSO zero; P50281; hit rate 0.061% among 360,000;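 active means GFP/RFP ratio change of at least 30% with cell ATP level not reduced by more than half and red fluorescence within 50% of control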
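Assay system: RFP-PRO-GFP reporter HT1080 cells; read-out basis: GFP/RFP fluorescence ratio; benchmarks: DMSO wells and RFP-L50D-GFP cells; doses: 20 µM single dose, 1% DMSO; schedule: overnight cell settling, then overnight compound exposure, 37 °C, 5% CO2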
SKN-1 inh – blocks SKN-1 activity in C. elegans; C. elegans VP596 Pgst-4::GFP/RFP ratio, acrylamide-induced, 24 h; inhibition, % at 21.8 µM; hit rate 0.49% among 360,000;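 active means interference check ratio from 0.5 to 1.5 plus GFP to RFP signal ratio inhibition reaching or exceeding a fixed threshold, cut at about 30% in these data, passing the limit was not always enough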
DAGLB inh – diacylglycerol lipase beta (human) inhibition; Q8NCG7; HEK293T DAGLB membrane lysate, EnzChek fluorogenic substrate; inhibition, % at 5.17 µM; hit rate 0.059% among 340,000; in the data active means inhibition above about 34%
Target sequence (Q8NCG7 whole entry, looked up): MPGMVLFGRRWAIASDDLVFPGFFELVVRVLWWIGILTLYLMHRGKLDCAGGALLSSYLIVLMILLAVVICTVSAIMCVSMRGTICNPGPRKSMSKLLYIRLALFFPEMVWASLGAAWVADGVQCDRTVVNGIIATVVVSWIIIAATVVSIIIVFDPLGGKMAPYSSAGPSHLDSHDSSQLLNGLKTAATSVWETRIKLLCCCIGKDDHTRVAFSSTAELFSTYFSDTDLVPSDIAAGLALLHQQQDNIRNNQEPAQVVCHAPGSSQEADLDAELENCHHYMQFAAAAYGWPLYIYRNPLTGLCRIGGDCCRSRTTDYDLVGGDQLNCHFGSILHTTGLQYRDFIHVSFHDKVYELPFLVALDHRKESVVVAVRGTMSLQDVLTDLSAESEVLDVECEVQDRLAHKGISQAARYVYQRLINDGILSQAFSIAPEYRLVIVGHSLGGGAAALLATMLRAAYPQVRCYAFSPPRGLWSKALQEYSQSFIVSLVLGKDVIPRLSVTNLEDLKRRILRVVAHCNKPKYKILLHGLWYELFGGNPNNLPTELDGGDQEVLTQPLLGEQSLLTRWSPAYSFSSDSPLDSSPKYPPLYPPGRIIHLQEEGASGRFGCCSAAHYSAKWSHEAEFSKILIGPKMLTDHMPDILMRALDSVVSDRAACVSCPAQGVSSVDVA
Numbers stand for hits; - = inactive; . = not tested or not shown; ! = not confirmed by another sample.

SMILES | rRNA inh HTS | Cneo AK release | iPSC survival up | MT1-MMP act inh | SKN-1 inh | DAGLB inh
COc1cccc(/C=C2\Oc3cc(OCC(=O)N4CCCC4)ccc3C2=O)c1OC | -23.9 | - | - | - | - | -
O=C(C[C@@H]1CC[C@@H]2[C@H](COC[C@H](O)CN2Cc2ccc(Cl)cc2)O1)NCCc1ccccc1 | - | - | . | . | . | .
COc1ccc(S(=O)(=O)N(C)C[C@@H]2OCCCC[C@H](C)Oc3ccc(NC(=O)Nc4c(C)noc4C)cc3C(=O)N([C@@H](C)CO)C[C@@H]2C)cc1 | - | - | . | . | . | .
COc1cccc(/C=N/NC(=S)Nc2cccnc2)c1 | - | - | - | - | - | -
COc1ccc(Cl)cc1C(=O)Nc1ccccc1N1CCN(C)CC1 | . | . | - | - | - | -
O=C1C=C(Nc2ccc(Cl)cc2Cl)CC(c2ccco2)C1 (stereo not drawn) | -22 | . | - | - | - | -
O=C(CSc1nnc(-c2ccccc2F)n1C1CC1)Nc1ccc2[nH]c(=O)[nH]c2c1 | - | . | - | - | - | -
O=C(C[C@@H]1C[C@@H]2c3cc(NC(=O)Nc4ccccc4)ccc3O[C@@H]2[C@@H](CO)O1)NCc1cccc(F)c1 | - | - | . | . | . | .
CC(C)n1cnc2c(N(C)c3cccc(Cl)c3)nc(N(CCO)CCO)nc21 | -33 | - | - | - | - | -
O=C(NCc1ccc(-c2nc3ccccc3s2)cc1)c1ccco1 | -19.9 | - | - | - | - | -
CO[C@H]1CN(C)C(=O)c2ccc(NC(C)=O)cc2OC[C@H](C)N(C(=O)CN2CCOCC2)C[C@@H]1C | - | - | . | . | . | .
COc1cccc(CSc2nnc(C(F)(F)F)n2Cc2ccc(F)cc2)c1 | - | . | - | - | - | -
CCCC(=O)Nc1ccc2c(c1)OC[C@@H](C)N(Cc1ccccc1)C[C@H](C)[C@H](OC)CN(C)C2=O | - | - | . | . | . | .
CCC(=O)N1CC2(CCN(C(=O)NC(C)C)CC2)c2c(n(C)c3cc(OC)ccc23)[C@H]1CO | - | . | . | . | . | .
C/C(=N\NC(=S)NC1CCCCC1)c1cccs1 | -26 | - | - | - | - | -
CCCCSc1ccc2nc(-c3ccc(C#N)cc3)cn2c1 | . | - | - | - | - | -
Cc1ccc(C)c(CN2CCC(n3nccc3NC(=O)CCCc3ccccc3)CC2)c1 | -27 | - | - | - | - | -
Cc1ccc(Cn2cc(CN3CC(N4CCN(Cc5cccc(C)c5)CC4)CS3(=O)=O)nn2)cc1 (stereo not drawn) | - | . | - | - | - | .
CC(=O)Nc1cc(C(F)(F)F)ccc1OCC1CCCO1 (stereo not drawn) | . | - | - | - | 37 | -
C[C@@H]1CN([C@@H](C)CO)C(=O)Cc2cc(NS(=O)(=O)c3ccc(F)cc3)ccc2O[C@@H]1CN(C)C(=O)Nc1cccc2ccccc12 | - | - | . | . | . | .
CCOC(=O)C1=C(O)c2ccccc2C(=O)/C1=C\c1ccc(C)cc1 | . | . | - | - | 48 | -
CO[C@@H]1CN(C)C(=O)c2ccc(NC(=O)C3CC3)cc2OC[C@H](C)N(C(=O)c2cnccn2)C[C@H]1C | - | - | . | . | . | .
Cc1ccc(Nc2c(-c3ccc(C)o3)nc3cnccn23)cc1 | - | - | - | - | - | -
O=C(Nc1cccc(S(=O)(=O)N2CCCCC2)c1)c1cc2ccccc2o1 | -24.1 | - | - | - | - | -
CCCCCn1c(CCNC(=O)c2cccs2)nc2ccccc21 | -30 | - | - | - | - | -
SMILES | rRNA inh HTS | Cneo AK release | iPSC survival up | MT1-MMP act inh | SKN-1 inh | DAGLB inh
Cc1cccc(NC(=O)NCc2ccc3c(c2)cc(C)n3C)c1 | - | - | - | - | 49 | -
CCCCCCCCNc1ncnc2ccccc12 | . | - | - | - | 51 | -
COc1ccc(CCN(C)Cc2c(O)ccc3cc(Br)ccc23)cc1OC | -27 | - | - | - | - | -
c1ccc(-c2ccc(-c3nc(-c4ccccn4)no3)cc2)cc1 | - | - | - | - | 63 | -
CCCOC(=O)c1cc(=O)[nH]c2ccccc12 | . | - | - | - | 37 | -
C[C@@H]1CN([C@H](C)CO)C(=O)c2cccc(NC(=O)Nc3ccc4c(c3)OCO4)c2O[C@@H]1CN(C)Cc1ccc(C(=O)Nc2ccccc2N)cc1 | - | - | . | . | . | .
O=C1C(Cc2ccccc2)Nc2ncnc(N3CCOCC3)c2N1Cc1ccc(Cl)cc1 (stereo not drawn) | -21! | - | - | - | - | -
Cc1ccc(-c2nc3c(Br)cc(C)cn3c2Cc2cccc(Cl)c2)cc1 | - | . | . | . | . | .
Cc1ccc(Oc2ccc(Cl)cc2N)cc1 | - | . | - | - | - | -
C[C@H](CO)N1C[C@H](C)[C@H](CN(C)C(=O)Nc2ccc3c(c2)OCO3)Oc2ncc(-c3ccc(F)cc3)cc2C1=O | - | 91 | . | . | . | .
CC(C)NC(=O)Nc1ccc2c(c1)CC(=O)N(C)C[C@H](C)[C@@H](CN(C)C)O2 | - | . | . | . | . | .
COc1cccc(-c2noc(-c3ccoc3C)n2)c1 | - | . | - | - | 56 | -
COCC(=O)N(C)C[C@H]1Oc2ncc(-c3ccccc3C)cc2C(=O)N([C@@H](C)CO)C[C@H]1C | - | - | . | . | . | .
O=C(O)c1ccccc1C(=O)N1CCc2c([nH]c3ccccc23)C1C(F)(F)F (stereo not drawn) | -30 | - | - | - | - | .
CCOC(=O)/C(=N\Nc1ccccc1[N+](=O)[O-])c1csc(N)n1 | -27 | . | - | - | - | -
N#C/C(=C\c1cccc(O)c1)c1nc2ccccc2o1 | -18 | - | - | - | - | -
COc1cc(-c2nc3n(n2)C(c2ccc(F)cc2)C2=C(CCCC2=O)N3)cc(OC)c1OC (stereo not drawn) | -27 | . | - | - | - | -
Cc1c(NC(=O)c2ccc([N+](=O)[O-])o2)cccc1-c1nc2ncccc2o1 | -24 | - | - | - | - | -
O=C(CSc1nnc(COc2cccc3ccccc23)o1)N1c2ccccc2CCc2ccccc21 | . | - | - | - | 45 | -
C[C@H]1CCCCO[C@H](CN(C)Cc2ccncc2)[C@@H](C)CN([C@@H](C)CO)C(=O)c2cc(NC(=O)Nc3cccc4ccccc34)ccc2O1 | - | - | . | . | . | .
Cc1c(C(=O)N2CCN(c3ccccc3)CC2)oc2c1C(=O)CC(C)(C)C2 | -23 | - | - | - | - | -
CC(C)[C@H]1C(=O)N[C@H](c2cccc(Cl)c2)CC=CC[C@H](C)Oc2ccccc2C(=O)N1C (mixture of isomers) | - | . | . | . | . | .
CC=Cc1ccc2n(c1=O)C[C@@H]1[C@@H](CO)[C@H](C(=O)NCC)[C@H]2N1Cc1nccs1 (mixture of isomers) | - | - | . | . | . | .
CCC(=O)N1CC2(C1)CN(S(C)(=O)=O)[C@H](CO)c1[nH]c3cc(OC)ccc3c12 | - | . | . | . | . | .
